Bioassay records from PubChem BioAssay.
In the library only some 3.7% were active in any assay of this set; here they are far more common.
PKD1 inh: PKD1 (human) kinase inhibition; Q15139; PKD1 kinase fluorescence polarization assay; inhibition, % (concentration not given with the values); hit rate 0.056% among 200,000; in the data active means inhibition above about 50%
m-calpain inh: calpain II (pig) inhibition | hit rate 0.37% among 220,000 | purified calpain II, fluorogenic peptide substrate, 30 min | inhibition, % at 16 µM;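 active means inhibition above about 50%, limit read from the data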
MDM2 E3 inh: inhibitors of human Mdm2 E3 ubiquitin ligase; Q00987; cell-based MDM2 ubiquitination luciferase reporter, 2 h; 0 = plate control, 100 = twice control, blank-subtracted; signal enhancement, % at 5 µM; hit rate 0.11% among 210,000; AID 1230;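 active means signal enhancement of 30% or more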;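 further: luminescence tracks abundance of the self-degrading MDM2-luciferase fusion protein; higher signal means inhibition of MDM2 E3 ligase activity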
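Material: stable MDM2–luciferase fusion reporter cells / Quantity: 2000 cells/well / Dosing: single 5 µM compound dose, 0.2% final DMSO / Buffer or medium: DMEM / Schedule: 4 h cell settling then 2 h compound exposure, 37 °C / Detection: luminescence with SteadyLite reagent, 15 min at room temperature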
ROMK mod: modulators of human ROMK potassium channel | Tet-inducible ROMK, thallium flux fluorescence; actives lie on both sides | P48048 | B-score at 10 µM | hit rate 2% among 130,000 | AID 1918;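 active means signal ratio slope over the read window, or its plate-corrected B-score, at least 3 SD from the plate mean, either direction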;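 further: B-score of the F/F0 ratio slope over 7 to 12 s after thallium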
Target sequence (P48048 whole entry, looked up): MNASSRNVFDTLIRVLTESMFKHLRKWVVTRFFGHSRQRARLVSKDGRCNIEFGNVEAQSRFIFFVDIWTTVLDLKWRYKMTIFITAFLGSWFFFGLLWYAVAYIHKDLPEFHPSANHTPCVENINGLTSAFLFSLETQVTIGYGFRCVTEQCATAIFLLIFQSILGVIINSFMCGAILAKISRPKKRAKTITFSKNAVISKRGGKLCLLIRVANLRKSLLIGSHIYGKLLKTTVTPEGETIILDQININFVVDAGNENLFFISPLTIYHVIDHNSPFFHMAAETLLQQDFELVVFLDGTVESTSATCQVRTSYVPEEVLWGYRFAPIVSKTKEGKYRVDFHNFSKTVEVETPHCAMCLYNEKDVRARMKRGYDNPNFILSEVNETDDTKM
Cl transport mod: modulators of human KCC2 chloride dependent transport; Q9H2X9; KCC2 cells, thallium flux FluoZin-2 fluorescence; B-score of Tl+ flux slope (higher = more flux/activation; lower = inhibition) at 10 µM; hit rate 2.2% among 190,000; AID 1456;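 active means thallium flux slope and its plate-corrected score both differing from the plate sample mean at a set confidence after two filtering rounds, in either direction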;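 further: slope of fluorescence scaled to starting intensity during 10 to 20 s after thallium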
Arbovirus inh: antivirals against arbovirus infection | arbovirus infection cell-based antiviral screen | AID 1251 | inhibition, % at 10 µM | hit rate 0.37% among 200,000; in the data active means inhibition above about 30%
KCC2 secondary: confirmation of human KCC2 transport modulators; shares compounds with Cl transport mod; HEK293-KCC2, thallium flux, FluoZin2 fluorescence; active compounds read high; normalised thallium flux (F/F0 slope) at 10 µM; hit rate 15% among 3,700; AID 1713;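 active means thallium flux slope above the same plate's solvent-only control mean plus 3 SD; inconclusive means the two replicate wells disagree; inactive means no significant difference from solvent-only control wells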
KCC2 bumet counter: thallium flux persisting under bumetanide in KCC2 cells, counter-screen secondary assay. AID 1714. HEK293-KCC2 + bumetanide/ouabain, thallium flux FluoZin2; active compounds read high. shares compounds with Cl transport mod. hit rate 49% among 3,700. normalized thallium flux at 10 µM;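 active means thallium entry rate above the same plate's blocked-transporter control wells by more than 3 SD; inconclusive means the two repeat wells disagree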;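 further: raw slope of fluorescence over initial fluorescence between 10 and 20 s after thallium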
KCC2 sec2: confirmation of human KCC2 transport modulators. shares compounds with Cl transport mod. HEK293-KCC2, thallium flux FluoZin2 fluorescence; actives lie on both sides; F/F0 rise rate, 10–20 s post-thallium. normalized thallium flux at 10 µM. hit rate 23% among 3,700. AID 1715;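 active means thallium flux slope more than 3 SD above or below the plate's solvent-only control mean, mostly below; inconclusive means the two repeat wells disagreed; inactive means no significant shift from solvent-only controls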
HEK counter1: acts in parental HEK cells, KCC2 counter-screen | shares compounds with Cl transport mod | HEK293 parental cells, thallium flux FluoZin2, ouabain; baseline-ratio fluorescence slope, 10–20 s after thallium | thallium flux rate (normalised fluorescence) at 10 µM | hit rate 46% among 3,700;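 active means thallium flux rate significantly above the same plate's solvent-only control wells, beyond their mean plus 3 SD; inconclusive means the two replicate wells gave conflicting results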
KCC2 retest ouab: confirmation of human KCC2 modulators with ouabain | shares compounds with Cl transport mod | HEK293-KCC2, thallium flux FluoZin2 fluorescence; bidirectional: low = inhibitor, high = activator | raw Tl+ flux slope (below DMSO = inhibition, above = activation) at 10 µM | hit rate 48% among 3,700 | AID 1717;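 active means thallium flux slope beyond 3 SD from same-plate DMSO control mean in most replicates, usually higher, sometimes lower; inconclusive means repeat tests gave conflicting results; inactive means no significant difference from controls in most replicates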;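 further: slope of initial-normalized fluorescence between seconds 10 and 20 after thallium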
HEK counter2: acts in parental HEK cells, second KCC2 counter-screen; thallium flux slope at 10 µM; shares compounds with Cl transport mod; hit rate 33% among 3,700; HEK293 parental, thallium flux FluoZin-2 fluorescence slope;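 active means thallium flux slope above the same plate's solvent-control mean plus 3 SD in both duplicate wells; inconclusive means duplicate wells that disagreed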;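 further: run without ouabain in cells lacking the KCC2 cotransporter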
A number is an active result; 0 = inactive; ? = inconclusive; - = no result shown.

SMILES	PKD1 inh	m-calpain inh	MDM2 E3 inh	ROMK mod	Cl transport mod	Arbovirus inh	KCC2 secondary	KCC2 bumet counter	KCC2 sec2	HEK counter1	KCC2 retest ouab	HEK counter2
O=C(CO/N=C/c1c(Cl)cccc1Cl)NNC(=O)c1ccc(Cl)cc1	-	0	0	0	6.66	-	0	0.0125	0	?	0	0
O=C1N=c2ccccc2=C1c1[nH]c(=S)[nH]c1O	0	0	0	-	0	0	-	-	-	-	-	-
CSc1ccccc1NC(=O)c1cnccn1	0	0	0	-	3.4	0	0	0	0	0	0	0
Cc1ccc(C(=O)Nc2nc3ccccc3c(=O)s2)cc1	0	0	0	0	41	0	0.027	0.14	0.054	0.079	0.11	0.029
CCOc1cc(/C=N/N=C2/NC(=O)C(CC(=O)O)S2)ccc1OCc1ccccc1Cl (stereo unspecified)	0	0	0	0	0	0	-	-	-	-	-	-
Cc1ccc2nc(NC(=S)NC(=O)c3ccco3)sc2c1	0	0	0	0	64	0	0.024	0.15	0.057	0.084	0.076	0.042
Cc1cc(=S)nc(-c2ccccn2)[nH]1	-	0	0	0	80.8	-	0.0372	0.0478	0	0.0411	0.0435	0.0164
COc1ccc(Nc2nnc(SCc3cc(=O)n4ccsc4n3)s2)cc1	0	0	0	-	-5.2	0	0	0	0.03	0	0.017	0
Cc1scc(C(=O)N/N=C/c2ccco2)c1C	0	0	0	-	0	0	-	-	-	-	-	-
O=c1nc2n(c3sc4c(c13)CCC4)Cc1ccccc1-2	-	-	-	-	-	0	-	-	-	-	-	-
CCC(C)[C@H](NC(=O)N1CCCCCC1)C(=O)OC (stereo partly specified)	-	0	0	-	0	-	-	-	-	-	-	-
CC(NC(=O)CSc1ncccc1C(=O)O)C1CC2CCC1C2 (stereo unspecified)	-	0	0	-	0	-	-	-	-	-	-	-
O=C(NCC1CCCN(C(=O)c2cccnc2)C1)c1ccc(-c2ccccc2)cc1 (stereo unspecified)	0	0	0	0	-7.6	0	0	0	0.0271	0	0.0161	0
O=S(=O)(NCCSc1ccccc1)c1ccc2c(c1)OCCO2	0	0	0	0	-	0	?	0	0	0	?	0
COc1cc(NC(=S)NC(=O)c2ccco2)ccc1NC(=O)C(C)C	0	0	0	0	5.2	0	0	0.012	0	0.012	?	0
O=C(CCn1c(=O)oc2ccccc21)N1CCN(c2ccccc2F)CC1	0	0	0	0	-	0	-	-	-	-	-	-
Cc1ccc(OCC(=O)NNC(=O)C2CCN(c3nc(C)cc(C)n3)CC2)cc1	0	0	0	-	0	0	-	-	-	-	-	-
NS(=O)(=O)c1ccc(CCNC(=O)CCCCCNc2nc(=S)[nH]c3ccccc23)cc1	0	0	0	-	0	0	-	-	-	-	-	-
COc1ccc(OC)c(NC(=O)C(=O)NNC(=O)c2cccs2)c1	0	0	0	-	9.9	0	0.015	0.063	0	0.022	0.04	0.015
Cc1nc(SC2CC(=O)N(c3ccccc3)C2=O)nc2c1CCCC2 (stereo unspecified)	0	0	0	0	-	0	0	0	0.026	?	0.016	0
Cc1cc(C)n(-c2nnc(NCc3ccc(Cl)cc3)nn2)n1	0	0	0	0	0	0	-	-	-	-	-	-
O=C(N/N=C/c1ccc2c(c1)OCO2)C(O)c1ccccc1 (stereo unspecified)	0	0	0	0	4.7	0	0	0	0	0	0	0
COc1ccc(C(=O)OCC(=O)N2C(C)CCCC2C)cc1[N+](=O)[O-] (stereo unspecified)	0	0	0	-	0	0	-	-	-	-	-	-
CC(C)OCCCNC(=O)c1cc2c(s1)CS(=O)(=O)C2	0	0	0	0	-	0	0	0	0	0	0	0
Cc1cc2nc(N3C(=O)CNC3=S)sc2cc1C	0	0	0	0	19	0	0.019	0.058	0	0.026	0.041	0.015
SMILES	PKD1 inh	m-calpain inh	MDM2 E3 inh	ROMK mod	Cl transport mod	Arbovirus inh	KCC2 secondary	KCC2 bumet counter	KCC2 sec2	HEK counter1	KCC2 retest ouab	HEK counter2
N#CC1CC(c2ccccc2)Nc2cc(Cl)ccc2N1 (stereo unspecified)	-	0	0	0	0	-	-	-	-	-	-	-
Cc1nn(-c2ccc(F)cc2)c(C)c1NS(=O)(=O)c1ccc2ccccc2c1	0	0	0	-	-7.15	0	0	?	0.0222	0	?	0
CCOc1cc(S(=O)(=O)N(CC)CC)ccc1Cl	0	0	0	0	0	0	-	-	-	-	-	-
O=C(NC(=S)Nc1ccc(Oc2ccccc2)cc1)c1ccc(Cl)cc1	0	0	0	0	31	0	0	0.022	?	0.016	0.028	0.014
O=C(COc1ccccc1/C=C1\SC(=O)NC1=O)Nc1ccc(F)cc1	0	0	0	0	-3.14	0	0	0	0	0	0.0134	0
Cc1ccc(-c2ccnc(=S)[nH]2)cc1	0	0	0	0	-	0	0.023	0.032	0.041	0.033	0.034	0.035
Cn1cc(C(=O)C(=O)N2CCCc3ccccc32)c2ccccc21	0	0	0	0	-4.35	0	0	0	0.0243	0	0	0
CC(=O)Nc1ccc(S(=O)(=O)Nc2c(C)nn(-c3ccccc3)c2C)cc1	0	0	0	-	-	0	0	0	0	?	0	0
CCN1C(c2ccc(F)cc2)=CS/C1=C(\C#N)c1nnc2n1-c1ccccc1SC2	0	0	0	-	-5.1	0	0	0	0	0	0.015	0
Cc1ccc(C(=O)NNC(=O)CSc2nnc(-c3ccncc3)n2-c2ccc(C)cc2)cc1	0	0	0	-	-	0	-	-	-	-	-	-
Cc1ccc(Cn2cc(/C=C/C(=O)O)c(-c3ccccc3)n2)cc1	0	0	0	-	0	0	-	-	-	-	-	-
CC(C)N1C(=O)CCN(C=O)c2ccccc21	0	0	0	0	0	0	-	-	-	-	-	-
COc1cc(OC)cc(C(=O)NC(=S)Nc2nnn(C)n2)c1	-	0	0	-	0	-	-	-	-	-	-	-
COc1cccc(N(CC(=O)NCc2ccco2)C(=O)CCC(=O)Nc2nccs2)c1	-	0	-	-	0	-	-	-	-	-	-	-
COc1ccc(-c2csc(NC(=S)NC(=O)c3cccs3)n2)cc1OC	0	0	0	0	31	0	0.01	0.046	0.056	0.044	0.048	0.044
COc1ccc(C(=O)N2c3ccccc3C=CC2C#N)cc1 (stereo unspecified)	0	0	0	-	0	0	-	-	-	-	-	-
